Screening results: PubChem, Johns Hopkins Ion Channel Center
KCNK3 block: human KCNK3 channel inhibition, primary screen; O14649; CHO-KCNK3 thallium flux, FluxOR fluorescence; hits give low values; B-score at 10 µM; 340,000 compounds, 0.84% hits; AID 602410;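 active = B-score under library mean minus 4 SD, starting fluorescence ratio at most library mean plus 5 SD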;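 note: more negative B-score means stronger inhibition of thallium flux through KCNK3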
KCNQ1 act: human KCNQ1 channel potentiation or activation; P51787; CHO-K1 KCNQ1, thallium flux FluxOR fluorescence; hits give high values; B-score at 10 µM; 310,000 compounds, 0.35% hits; AID 2648;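 active = fluorescence ratio B-score, a plate-corrected score, at least three library SD, with initial intensity B-score within 5 SD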
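Schedule – 37 °C overnight plating, 90-min dark dye load, 20-min compound pretreatment · System – stable KCNQ1 CHO-K1 line · Probe or stimulus – thallium- and potassium-containing depolarizing buffer · Measured by – kinetic FluxOR fluorescence, 10 s baseline plus 110 s post-stimulus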
Kir21 block: inhibitors of mouse Kir2.1 inward-rectifier potassium channel; HEK293-Kir2.1, FluxOR thallium flux fluorescence; hits give low values; B-score at 10 µM; 310,000 compounds, 0.85% hits; AID 1672;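 active = fluorescence ratio B-score at or below minus 3 SD of library scores, with starting-brightness B-score within 2 SD, cut at about -4.2 in these data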;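 note: channel flux triggered by added potassium and thallium sulfate stimulus; B-score of peak minus minimum fluorescence over baseline after thallium stimulus; more negative B-score means stronger Kir2.1 block with less thallium influx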
hERG rescue: compounds protecting human hERG from proarrhythmic drug block; AID 1511; activation (rescue from dofetilide block), less the hit threshold, % at 10 µM; CHO-hERG, FluxOR thallium flux, dofetilide IC70 present; 310,000 compounds, 0.51% hits; Q12809;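 active = activation above the mean of controls blocked by dofetilide plus 5 SD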;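 note: thallium influx through hERG after potassium depolarization seen as dye fluorescence rise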
KCNK9 block: blocks the human KCNK9 two-pore domain potassium channel. Q9NPC2. HEK293 KCNK9, FluxOR thallium flux fluorescence; hits give low values. B-score at 10 µM. 310,000 compounds, 1.2% hits. AID 488922;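 active = ratio B-score over 3 SD below the library mean, with starting fluorescence within 5 SD of its mean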;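 note: negative B-score means less thallium flux so channel inhibition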
Target sequence (Q9NPC2 whole entry, looked up, the tested form may be a part): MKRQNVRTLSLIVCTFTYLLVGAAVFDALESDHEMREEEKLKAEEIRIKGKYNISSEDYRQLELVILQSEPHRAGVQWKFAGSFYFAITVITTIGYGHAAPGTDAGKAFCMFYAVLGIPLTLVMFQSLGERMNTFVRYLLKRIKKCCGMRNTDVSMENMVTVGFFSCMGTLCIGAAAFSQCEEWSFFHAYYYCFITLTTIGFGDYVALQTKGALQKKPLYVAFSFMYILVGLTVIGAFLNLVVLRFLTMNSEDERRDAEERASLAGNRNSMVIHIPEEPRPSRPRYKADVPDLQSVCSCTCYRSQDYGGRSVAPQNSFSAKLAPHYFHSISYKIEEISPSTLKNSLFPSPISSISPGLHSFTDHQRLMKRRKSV
KCNQ1 block: inhibitors of human KCNQ1 potassium channel. P51787. 310,000 compounds, 1.3% hits. CHO-K1 KCNQ1, FluxOR thallium flux fluorescence; hits give high values. B-score at 10 µM;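 active = compounds whose thallium flux B-score, printed positive for inhibition, exceeds three library SD while starting fluorescence stays within three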;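 note: channel opened by potassium depolarization with thallium stimulus after 20 min compound exposure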
KCNK9 inh conf: human KCNK9 inhibitor confirmation; shares compounds with KCNK9 block; HEK293 KCNK9 cells, FluxOR thallium flux fluorescence; inhibition, % at 10 µM; 4,900 compounds, 43% hits; AID 492992;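 active = thallium signal inhibited by more than 5 SD of the compound-free buffer control wells, on both duplicate plates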;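 note: 0% = assay buffer control wells without compound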
Kir21 sel: tests whether KCNK9 modulators also affect mouse Kir2.1; AID 492993; inhibition, % at 10 µM; shares compounds with KCNK9 block; 4,900 compounds, 4% hits; Kir2.1 cells, FluxOR thallium flux fluorescence;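 active = thallium signal drop more than 5 SD beyond the mean of the no-compound control wells, seen in both duplicate plates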;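 note: signal is fluorescence rise after thallium addition divided by baseline fluorescence; plate controls were assay buffer only for no effect and full block by chlorpromazine control for full effect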
HEK293 Tl ctr: second check of KCNK9 modulator effects in non-induced HEK293 cells. shares compounds with KCNK9 block. FluxOR thallium flux. inhibition, % at 10 µM. 4,900 compounds, 40% hits;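 active = thallium signal drop beyond 5 SD of the untreated control mean, on both duplicate plates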;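 note: plate controls were buffer only IC0 wells for no effect and SID17386958 at its maximal inhibitory level for full effect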
The depositor's hits bear a star; i = inactive; . = no result given. A selection: hits, their analogues and other compounds. The true share with any hit is near 3.8%.

SMILES	KCNK3 block	KCNQ1 act	Kir21 block	hERG rescue	KCNK9 block	KCNQ1 block	KCNK9 inh conf	Kir21 sel	HEK293 Tl ctr
CC(C)c1ccc(N(CC(=O)NCC2CCCO2)C(=O)Cn2nnc(-c3cccs3)n2)cc1 (stereo not given)	i	i	-0.18	-21.7	i	i	.	.	.
CCOC(=O)Cc1csc(NC(=O)CSc2nccn2C)n1	i	i	-0.05	-5.2	i	i	.	.	.
COc1ccc(-c2nc3ccccc3c(=O)n2CC(C)C)cc1	i	i	-0.58	-7.2	i	i	.	.	.
NS(=O)(=O)c1ccc(CNC(=O)c2ccc(S(=O)(=O)NCc3ccco3)cc2)cc1	i	.	.	.	.	.	.	.	.
O=[N+]([O-])c1cc(S(=O)(=O)Nc2ccccc2)ccc1NCc1cccnc1	i	i	-1.44	-7.4	i	i	.	.	.
Cc1cccc(Nc2nnc(-c3ccc(N4CCOCC4)c([N+](=O)[O-])c3)c3ccccc23)c1	i	i	0.03	-8.1	i	i	i	i	i
CC1=C(C(=O)N2CCCC(N3CCN(c4cccc(C(F)(F)F)c4)CC3)C2)OCCO1 (stereo not given)	i	i	0.41	-10.2	i	i	i	i	i
Cc1sc(NC(=O)c2ccco2)c(C(c2ccncc2)N2CCOCC2)c1C (stereo not given)	i	i	-0.46	-9.5	i	i	.	.	.
CC#CC(=O)N1CCCC(C(=O)c2ccc(SC)cc2)C1 (stereo not given)	i	i	0.92	-1.4	i	i	.	.	.
O=C(CN1CCN(c2ccc(F)cc2)CC1)c1ccc(O)cc1O	i	i	0.49	-2.5	i	i	.	.	.
O=[N+]([O-])C(=C1Nc2ccccc2N1)/C(Cl)=C(/Cl)Br	i	i	-1.06	-19.3	i	i	.	.	.
O=C(CSc1ccc2ccccc2n1)N1CCC(c2noc3ccc(F)cc23)CC1	i	i	-0.66	-9.2	-9.02*	i	i	i	i
CN(C)CC/C=C1\c2ccc(F)cc2Sc2cc(F)c(Cl)cc21	i	i	-3.55	-19.0	i	i	i	45.0%*	i
COc1nnc(-c2ccc(N3CCOCC3)c(NC(=O)C3CCCCC3)c2)c2ccccc12	i	i	0.24	-13.2	i	i	.	.	.
CCSc1nnc(NC(=O)C2CCN(S(=O)(=O)c3c(C)c(C)cc(C)c3C)CC2)s1	.	i	-0.01	-9.5	i	i	.	.	.
CCN(CC)S(=O)(=O)c1cccc(-c2nnc(SCCOc3ccc(Cl)cc3)o2)c1	i	i	-1.3	-3.9	-9.96*	i	48.5%*	i	i
Cc1sc(NC(=O)c2ccco2)c(CN2CCN(c3ccccn3)CC2)c1C	-9.78*	i	-0.81	-16.0	-12.4*	i	48.5%*	i	29.5%*
O=C(/C=C/NNC(=O)c1cccc(Br)c1)c1cccc(Br)c1	-8.97*	i	1.45	-15.3	-9.02*	i	38.0%*	i	34.5%*
CCN(CC)c1c([N+](=O)[O-])c(=O)n(C)c2ccccc12	i	i	-2.15	-10.0	i	i	.	.	.
CC(=O)c1cccc(NC(=O)c2ccc(N(Cc3ccccc3)S(C)(=O)=O)cc2)c1	i	i	-0.67	-13.3	i	i	.	.	.
COc1cccc(N(CC(=O)N2CCN(C)CC2)S(=O)(=O)c2ccc(C)cc2)c1	i	i	-0.64	-3.5	i	i	.	.	.
CC(C(=O)Nc1ccccc1C(F)(F)F)N1CCN(C)CC1 (stereo not given)	i	i	-0.02	-3.6	i	i	.	.	.
